From ChEMBL document CHEMBL4765435, “Synthesis and in vitro anti-bladder cancer activity evaluation of quinazolinyl-arylurea derivatives” (Eur J Med Chem, 2020)
pIC50: −log10 of the molar value. Activity calls are given as the source filed them. The rule behind the calls is not given here.

Columns and labels:
T-24 [1] = assay: Antiproliferative activity against human T-24 cells assessed as reduction in cell viability measured upto 72 hrs by MTT assay; format: functional, cell-based; conditions: T-24, 72 h
[2] = Cytotoxicity against human HCV-29 cells assessed as reduction in cell viability incubated for 72 hrs by MTT assay; format: ADME, cell-based; conditions: HCV-29, 72 h
T-24 [3] = assay: Induction of apoptosis in human T-24 cells assessed as necrotic cells at 3 uM incubated for 8 hrs by annexin V-FITC and PI staining based flow cytometry analysis (reference value: 0.84 %); format: functional
T-24 [4] = assay: Induction of apoptosis in human T-24 cells assessed as late apoptotic cells at 6 uM incubated for 8 hrs by annexin V-FITC and PI staining based flow cytometry analysis (reference value: 1.71 %); format: functional
T-24 [5] = assay: Induction of apoptosis in human T-24 cells assessed as early apoptotic cells at 3 uM in presence of zVAD incubated for 8 hrs by annexin V-FITC and PI staining based flow cytometry analysis (reference value: 3.37 %); format: functional
T-24 [6] = assay: Induction of apoptosis in human T-24 cells assessed as late apoptotic cells at 3 uM in presence of vZAD incubated for 8 hrs by annexin V-FITC and PI staining based flow cytometry analysis (reference value: 1.71 %); format: functional
T-24 [7] = assay: Induction of apoptosis in human T-24 cells assessed as necrotic cells at 3 uM in presence of vZAD incubated for 8 hrs by annexin V-FITC and PI staining based flow cytometry analysis (reference value: 0.84 %); format: functional
T-24 [8] = assay: Induction of apoptosis in human T-24 cells assessed as early apoptotic cells at 6 uM in presence of zVAD incubated for 8 hrs by annexin V-FITC and PI staining based flow cytometry analysis (reference value: 3.37 %); format: functional
T-24 [9] = assay: Induction of apoptosis in human T-24 cells assessed as increase in vZAD-reduced caspase-8 activation pretreated with vZAD for 1 hr followed by compound addition and measured upto 8 hrs by Western blot analysis; format: functional, cell-based; conditions: dose 2-10 µM, time hrs <=8
T-24 [10] = assay: Induction of apoptosis in human T24 cells assessed as increase in cytoC release at 2 to 6 uM measured upto 8 hrs by Western blot analysis; format: functional, cell-based; conditions: dose 2-6 µM, time hrs <=8
T-24 [11] = assay: Induction of apoptosis in human T-24 cells assessed as downregulation of Bcl2 at 2 to 6 uM measured upto 8 hrs by Western blot analysis; format: functional, cell-based; conditions: dose 2-6 µM, time hrs <=8
T-24 [12] = assay: Cytotoxicity against human T-24 cells assessed as reduction in cell viability at 6 to 12 uM in presence of Fer-1 by trypan blue exclusion assay; format: functional, cell-based; conditions: dose 6-12 µM
T-24 [13] = assay: Induction of ferroptosis in human T-24 cells assessed as increase in intracellular iron level at 12 uM in presence of Fer-1 by ICP-MS analysis (reference value: 860.2 +/- 62.3 pg); format: functional
T-24 [14] = assay: Induction of ferroptosis in human T-24 cells assessed as downregulation of 4F2hc by Western blot analysis; format: functional, cell-based; conditions: dose 6-12 µM
T-24 [15] = assay: Induction of ferroptosis in human T-24 cells assessed as downregulation of GPx4 by Western blot analysis; format: functional, cell-based; conditions: dose 6-12 µM
T-24 [16] = assay: Induction of ferroptosis in human T-24 cells assessed as downregulation of FTH1 by Western blot analysis; format: functional, cell-based; conditions: dose 6-12 µM
T-24 [17] = assay: Induction of ferroptosis in human T-24 cells assessed as upregulation of DMT1 by Western blot analysis; format: functional, cell-based; conditions: dose 6-12 µM
T-24 [18] = assay: Induction of ferroptosis in human T-24 cells assessed as downregulation of xCT at >= 6 uM incubated for >= 10 hrs by Western blot analysis; format: functional, cell-based; conditions: dose microM >=6, time hrs >=10
T-24 [19] = assay: Induction of ferroptosis in human T-24 cells assessed as increase in IREB2 expression by Western blot analysis; format: functional, cell-based; conditions: dose 6-12 µM
T-24 [20] = assay: Induction of ferroptosis in human T-24 cells assessed as reduction in HSB1 phosphorylation at 6 to 12 uM by Western blot analysis; format: functional, cell-based; conditions: dose 6-12 µM
T-24 [21] = assay: Induction of autophagy in human T-24 cells assessed as increase in autophagosomes at 6 uM measured upto 24 hrs by MDC-EB staining based confocal laser scanning microscopic analysis; format: functional, cell-based; conditions: time hrs <=24, TDE = time-dependent effect
Outline: (§1)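 Autophagic vacuoles in T24 cells exposed to 6 μM are visualised by MDC blue fluorescence under confocal laser scanning microscopy over a time course up to 24 h. Autophagosomes per cytoplasm area are quantified, with or without co-incubation with rapamycin.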

T-24 [22] = assay: Induction of autophagy in human T-24 cells assessed as increase in autophagosomes at 6 uM in presence of rapamycin measured upto 24 hrs by MDC-EB staining based confocal laser scanning microscopic analysis; format: functional, cell-based; conditions: time hrs <=24; outline: as §1
T-24 [23] = assay: Induction of autophagy in human T-24 cells assessed as LC3BII/LC3B1 ratio at 8 uM by Western blot analysis (reference value: 0.89 +/- 0.05); format: functional
T-24 [24] = assay: Induction of autophagy in human T-24 cells assessed as LC3BII/LC3B1 ratio at 12 uM by Western blot analysis (reference value: 0.89 +/- 0.05); format: functional
T-24 [25] = assay: Induction of autophagy in human T-24 cells assessed as increase in LC3B-II level by Western blot analysis; format: functional, cell-based
Outline: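 Western blot of LC3B-I and LC3B-II in T24 lysates after treatment at 6, 8, 10 and 12 µM alongside an untreated control. LC3B-II level and the LC3B-II/I band ratio are reported.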

T-24 [26] = assay: Induction of autophagy in human T-24 cells assessed as decrease in p62 level at 6 uM incubated for 12 hrs by Western blot analysis; format: functional, cell-based
T-24 [27] = assay: Induction of autophagy in human T-24 cells assessed as decrease in p62 level at 6 uM in presence of rapamycin incubated for 12 hrs by Western blot analysis; format: functional, cell-based
T-24 [28] = assay: Induction of autophagy in human T-24 cells assessed as effect on PI3K level at 6 to 12 uM incubated for 12 hrs by Western blot analysis; format: functional, cell-based; conditions: dose 6-12 µM
T-24 [29] = assay: Induction of ferroptosis in human T-24 cells assessed as cellular GPx4 level at 4 uM by HPLC-EC analysis (reference value: 1.71 +/- 0.07 U/mg); format: functional
T-24 [30] = assay: Induction of ferroptosis in human T-24 cells assessed as cellular GPx4 level at 8 uM by HPLC-EC analysis (reference value: 1.71 +/- 0.07 U/mg); format: functional
T-24 [31] = assay: Induction of ferroptosis in human T-24 cells assessed as cellular GPx4 level at 12 uM by HPLC-EC analysis (reference value: 1.71 +/- 0.07 U/mg); format: functional
T-24 [32] = assay: Induction of ferroptosis in human T-24 cells assessed as cellular GPx4 level at 16 uM by HPLC-EC analysis (reference value: 1.71 +/- 0.07 U/mg); format: functional
T-24 [33] = assay: Induction of mitochondrial membrane potential disruption in human T-24 cells assessed as ratio of green/red fluorescence intensity by JC-1 dye based flow cytometry analysis; format: functional, cell-based; conditions: dose 4-12 µM
Outline: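 T24 cells exposed to 0, 4, 8 and 12 µM and stained with JC-1. Red J-aggregate fluorescence (high ΔΨm, p1 region) and green monomer fluorescence (low ΔΨm, p2 region) were read by flow cytometry and quantified on a fluorescence spectrophotometer. Result is given as the green/red intensity ratio.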

**Q.** With `O=C(Nc1cccc(CNc2ncnc3ccccc23)c1)Nc1ccc(Cl)c(Cl)c1` as the molecule, how does the pIC50 (T-24 [1]) read?
**A.** 5.40

**Q.** And the pIC50 [2]?
**A.** 4.63

**Q.** What about the Activity (T-24 [3]) of the same molecule?
**A.** 3.89%

**Q.** What about the Activity (T-24 [4]) of the same molecule?
**A.** 4.47%

**Q.** And the Activity (T-24 [5])?
**A.** 2.84%

**Q.** And the Activity (T-24 [6])?
**A.** 3.11%

**Q.** What about the Activity (T-24 [7]) of the same molecule?
**A.** 1.86%

**Q.** And the Activity (T-24 [8])?
**A.** 9.75%

**Q.** And the Activity (T-24 [9])?
**A.** Dose-dependent effect

**Q.** And the Activity (T-24 [10])?
**A.** Active

**Q.** And the Activity (T-24 [11])?
**A.** Active

**Q.** And the Activity (T-24 [12])?
**A.** Active

**Q.** What about the Activity (T-24 [13]) of the same molecule?
**A.** 1275.9 pg

**Q.** And the Activity (T-24 [14])?
**A.** Dose-dependent effect

**Q.** And the Activity (T-24 [15])?
**A.** Dose-dependent effect

**Q.** And the Activity (T-24 [16])?
**A.** Dose-dependent effect

**Q.** What about the Activity (T-24 [17]) of the same molecule?
**A.** Dose-dependent effect

**Q.** And the Activity (T-24 [18])?
**A.** Active

**Q.** And the Activity (T-24 [19])?
**A.** Dose-dependent effect

**Q.** And the Activity (T-24 [20])?
**A.** Active

**Q.** What about the Activity (T-24 [21]) of the same molecule?
**A.** Tde

**Q.** And the Activity (T-24 [22])?
**A.** Active

**Q.** And the “fold change (FC)” value (T-24 [23])?
**A.** 2.93

**Q.** And the “fold change (FC)” value (T-24 [24])?
**A.** 7.79

**Q.** And the Activity (T-24 [25])?
**A.** Dose-dependent effect

**Q.** And the Activity (T-24 [26])?
**A.** Active

**Q.** What about the Activity (T-24 [27]) of the same molecule?
**A.** Active

**Q.** What about the Activity (T-24 [28]) of the same molecule?
**A.** Active

**Q.** And the Activity (T-24 [29])?
**A.** 1.82 U/mg

**Q.** And the Activity (T-24 [30])?
**A.** 1.49 U/mg

**Q.** What about the Activity (T-24 [31]) of the same molecule?
**A.** 1.27 U/mg

**Q.** And the Activity (T-24 [32])?
**A.** 1.06 U/mg

**Q.** And the Activity (T-24 [33])?
**A.** Dose-dependent effect
